Here are results for four compounds from ChEMBL document CHEMBL1136765, “1,3-dioxolane-based ligands as a novel class of alpha1-adrenoceptor antagonists” (J Med Chem, 2003).

The structures appear in SMILES notation.

In experiment [1] the target is Adrenergic receptors; alpha-1 A & B (Homo sapiens) (UniProt P35348+P35368). The experiment can be described thus: Selectivity over alpha-1a/alpha-1b. The format is protein assay.
For experiment [2], the target named is T1, Alpha-1D adrenergic receptor (Homo sapiens, UniProt P25100).
T1 sequence (P25100 whole entry): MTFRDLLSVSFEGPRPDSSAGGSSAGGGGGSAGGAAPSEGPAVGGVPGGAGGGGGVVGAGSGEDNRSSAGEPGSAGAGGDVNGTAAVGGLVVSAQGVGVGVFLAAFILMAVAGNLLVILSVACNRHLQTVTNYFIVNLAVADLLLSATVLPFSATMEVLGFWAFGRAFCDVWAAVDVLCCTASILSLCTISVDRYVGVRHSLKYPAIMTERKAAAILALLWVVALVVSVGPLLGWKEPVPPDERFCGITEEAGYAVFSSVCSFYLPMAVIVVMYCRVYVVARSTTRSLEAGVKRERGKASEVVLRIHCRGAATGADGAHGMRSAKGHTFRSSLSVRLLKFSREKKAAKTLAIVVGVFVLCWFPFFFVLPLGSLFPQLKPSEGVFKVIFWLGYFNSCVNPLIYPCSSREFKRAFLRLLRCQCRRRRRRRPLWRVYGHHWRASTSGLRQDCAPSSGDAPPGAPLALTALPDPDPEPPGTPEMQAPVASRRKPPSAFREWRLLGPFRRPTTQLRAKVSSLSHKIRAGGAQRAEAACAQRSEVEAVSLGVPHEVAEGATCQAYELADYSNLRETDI
The experiment can be described thus: Affinity constant towards human recombinant Alpha-1D adrenergic receptor using [3H]prazosin (from CHO cells) as radioligand by radioligand binding assay. The format is cell-based. The essentials:
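Membranes of CHO cells stably expressing each cloned human α1 subtype (30 µg protein) incubated with 0.1-0.4 nM [3H]prazosin in 50 mM Tris-HCl pH 7.4, 30 min at 25 °C, with competitor. Nonspecific binding with 10 µM phentolamine. Stopped by ice-cold buffer and filtration on PEI-pretreated filters. IC50 by curve fitting, Ki via Cheng-Prusoff. Mean of two to three experiments in triplicate.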

Experiment [3] concerns the target T2, Alpha-1D adrenergic receptor (Rattus norvegicus, UniProt P23944).
T2 sequence (P23944 whole entry): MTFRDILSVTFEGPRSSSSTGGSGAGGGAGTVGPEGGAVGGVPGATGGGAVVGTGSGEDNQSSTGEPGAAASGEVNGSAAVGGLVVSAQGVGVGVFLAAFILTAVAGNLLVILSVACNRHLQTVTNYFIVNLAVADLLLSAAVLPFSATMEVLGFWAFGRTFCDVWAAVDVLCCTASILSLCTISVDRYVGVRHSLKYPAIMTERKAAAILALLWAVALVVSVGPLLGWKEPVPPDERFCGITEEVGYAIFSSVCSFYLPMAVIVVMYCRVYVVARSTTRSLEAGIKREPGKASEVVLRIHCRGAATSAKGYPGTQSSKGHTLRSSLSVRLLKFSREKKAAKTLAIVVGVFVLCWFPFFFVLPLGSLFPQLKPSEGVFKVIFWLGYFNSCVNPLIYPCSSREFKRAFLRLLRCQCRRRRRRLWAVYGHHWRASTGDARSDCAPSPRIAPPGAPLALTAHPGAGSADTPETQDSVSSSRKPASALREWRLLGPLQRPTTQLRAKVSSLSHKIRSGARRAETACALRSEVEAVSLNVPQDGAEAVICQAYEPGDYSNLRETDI
The experiment can be described thus: Antagonistic activity against (-)-noradrenaline-induced contraction of rat thoracic aorta (Alpha-1D adrenergic receptor). Format: functional, tissue-based. The settings on record: read-out: pA2 (converted). A digest of the protocol:
(§1)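 Endothelium-denuded rat thoracic aorta strips (denudation confirmed by no 100 µM acetylcholine relaxation after 1 µM noradrenaline) in Tyrode, 1 g tension, ≥2 h equilibration. Cumulative (-)-noradrenaline curves at 1 h intervals; third as control, antagonist 30 min before fourth.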

The target in experiment [4] is Alpha adrenergic receptor 1A and 1D (Rattus norvegicus) (UniProt P23944+P43140). The experiment can be described thus: Selectivity given as ratio of pKb value against Alpha-1D receptor to pKb value against alpha1A receptor in rat. The format is functional.
The target of experiment [5] is T3, Alpha-1B adrenergic receptor (Rattus norvegicus, UniProt P15823).
T3 sequence (P15823 whole entry): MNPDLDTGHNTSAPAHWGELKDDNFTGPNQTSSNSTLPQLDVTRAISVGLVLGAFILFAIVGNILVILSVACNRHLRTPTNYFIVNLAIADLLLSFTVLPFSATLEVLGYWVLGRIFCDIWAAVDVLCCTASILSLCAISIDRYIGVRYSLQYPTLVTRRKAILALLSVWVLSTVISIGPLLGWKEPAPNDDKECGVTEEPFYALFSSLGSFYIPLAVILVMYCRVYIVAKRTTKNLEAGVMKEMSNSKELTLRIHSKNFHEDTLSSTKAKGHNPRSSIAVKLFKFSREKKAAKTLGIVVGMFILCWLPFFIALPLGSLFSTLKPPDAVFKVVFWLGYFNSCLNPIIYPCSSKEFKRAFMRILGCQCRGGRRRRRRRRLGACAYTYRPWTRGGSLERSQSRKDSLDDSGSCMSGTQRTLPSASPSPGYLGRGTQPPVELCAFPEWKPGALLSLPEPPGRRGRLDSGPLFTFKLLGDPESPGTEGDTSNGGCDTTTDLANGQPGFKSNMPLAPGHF
In words: Antagonistic activity against (-)-phenylephrine-induced contraction of rat spleen (Alpha-1B adrenergic receptor ). Format: functional, tissue-based. The note with it: read-out: pA2 (converted). A digest of the protocol:
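Rat spleen strips in buffer containing 4 µM propranolol to block β-adrenoceptors, 1 g resting tension, 2 h equilibration. Isometric cumulative phenylephrine curves at 30 min intervals; first discarded, second control.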

Experiment [6] has as its target T4, Alpha-1A adrenergic receptor (Rattus norvegicus, UniProt P43140).
T4 sequence (P43140 whole entry): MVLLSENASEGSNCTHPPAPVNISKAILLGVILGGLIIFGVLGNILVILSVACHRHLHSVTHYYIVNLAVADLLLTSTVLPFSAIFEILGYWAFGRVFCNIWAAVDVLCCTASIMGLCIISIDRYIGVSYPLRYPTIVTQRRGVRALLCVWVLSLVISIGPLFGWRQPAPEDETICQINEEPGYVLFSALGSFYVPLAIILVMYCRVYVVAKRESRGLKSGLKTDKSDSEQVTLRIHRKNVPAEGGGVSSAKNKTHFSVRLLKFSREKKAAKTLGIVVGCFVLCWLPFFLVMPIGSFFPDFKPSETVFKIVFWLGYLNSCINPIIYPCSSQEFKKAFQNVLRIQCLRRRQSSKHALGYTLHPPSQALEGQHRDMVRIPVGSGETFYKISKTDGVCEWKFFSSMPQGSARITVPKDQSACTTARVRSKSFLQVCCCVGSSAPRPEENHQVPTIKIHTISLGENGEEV
The experiment can be described thus: Antagonistic activity against (-)-noradrenaline-induced contraction of rat prostatic vas deferens (alpha1A receptor). The format is functional, tissue-based. The settings on record: read-out: pA2 (converted). The essentials: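 Rat prostatic vas deferens portion equilibrated 60 min, washed every 15 min, primed twice with 10 µM noradrenaline, re-equilibrated 60 min; control noradrenaline concentration-response curve, then antagonist 30 min before repeat curve.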

The target in experiment [7] is T5, Alpha-1D adrenergic receptor (Rattus norvegicus) (UniProt P23944).
T5 sequence (whole entry): T2 sequence (P23944 whole entry)
The experiment can be described thus: Inhibition of (-)-noradrenaline-induced contraction of rat thoracic aorta (Alpha-1D adrenergic receptor). The format is functional, tissue-based. The essentials:
as §1

For `O=C(O)C(=O)O.c1ccc(OCCNCC2COC(c3ccccc3)(c3ccccc3)O2)cc1` (stereo not drawn), the Selectivity in experiment [1] stood at 2; in experiment [4] it was 162. Further, the Ki in experiment [2] is 11.5 nM. Besides, the Kb in experiment [3] is 4.27 nM.
For `COc1ccccc1OCCNCC1COC(c2ccccc2)(c2ccccc2)O1.O=C(O)C(=O)O` (stereo not drawn), the Selectivity in experiment [1] came out at 2; in experiment [4] it was 13. Also, the Kb in experiment [5] was 43.7 nM; in experiment [6], 29.5 nM; in experiment [3], 2.24 nM. In addition, the Ki in experiment [2] was 9.33 nM.
As for `CN(CCOc1ccccc1)CC1COC(c2ccccc2)(c2ccccc2)O1.O=C(O)C(=O)O` (stereo not drawn), the Selectivity in experiment [1] is 0.3; in experiment [4] it was 10. Also, in experiment [7], the negative logarithm of the Kb (pKb) came to 6.06. The inhibitory constant (Ki) in experiment [2] was above 1000 nM.
The like results for `C[N+](C)(CCOc1ccccc1)CC1COC(c2ccccc2)(c2ccccc2)O1.O=C([O-])C(=O)O` (stereo not drawn) were, in that order, 0.6, above 15, 6.19 and above 1000 nM.

For orientation: Ki means the equilibrium dissociation constant of an inhibitor or competing ligand from its target. As a reminder, the pKb is the negative decadic logarithm of the Kb, by convention in mol/L.
